Test results reported in PMC3162318 (Journal of biomolecular screening, 2011).

target: T1, TRβ-SRC2-2 interaction (hTRβ LBD, SRC2-2 fluorescein peptide) (Homo sapiens, UniProt P10828); assay: not given; type: binding; conditions: confirmation, independent samples, fluorescein fluoroprobe
T1 sequence (P10828 209-461): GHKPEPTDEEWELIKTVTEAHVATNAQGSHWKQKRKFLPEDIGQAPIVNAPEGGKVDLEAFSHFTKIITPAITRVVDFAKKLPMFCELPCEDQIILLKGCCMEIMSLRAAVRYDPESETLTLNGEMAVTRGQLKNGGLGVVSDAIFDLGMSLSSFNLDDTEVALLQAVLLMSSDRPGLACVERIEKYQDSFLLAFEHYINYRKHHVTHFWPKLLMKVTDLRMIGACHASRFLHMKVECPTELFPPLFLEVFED
How it was run: (§1)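 Talon-purified TRβ (eluted with T3), 0.6 uM, with 20 nM SRC2-2 peptide carrying an N-terminal Texas Red or fluorescein label, in pH 7.4 Tris buffer with 1 µM T3 and 4% DMSO. Test compound was given as 10 three-fold dilutions, top 130 µM, then incubated 3 h at ambient temperature. Polarization was read at 555/632 nm (Texas Red) or 480/535 nm (fluorescein). mP was normalized to DMSO wells with and without TRβ, and concentration-response curves were fitted.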

SMILES | IC50
CN1CC[C@@]2(C)c3cc(O)ccc3N(C)[C@H]2O1 [geneseroline] | > 30 µM

target: T2, TRβ-SRC2-2 interaction (hTRβ LBD, SRC2-2 Texas Red peptide) (Homo sapiens, UniProt P10828); assay: not given; type: binding; conditions: confirmation, independent samples, Texas Red fluoroprobe
T2 sequence (P10828 209-461): T1 sequence (P10828 209-461)
How it was run: as §1

SMILES | IC50
CN1CC[C@@]2(C)c3cc(O)ccc3N(C)[C@H]2O1 [geneseroline] | > 30 µM

target: T2, TRβ-SRC2-2 interaction (hTRβ LBD, SRC2-2 Texas Red peptide); assay: TRβ-SRC2-2 fluorescence polarization qHTS; type: binding; conditions: six concentrations up to 92 μM; FP inhibition

SMILES | activity in the qHTS (active/inactive)
CC(=O)c1cccc(NC(=O)COC(=O)c2ccc(S(C)(=O)=O)c([N+](=O)[O-])c2)c1 [MLS000517219-01] | inactive
O=C(COC(=O)c1ccc(Cl)cc1O)NC(=O)C1CCCCC1 [MLS000776485-01] | loss of the activity
CS(=O)(=O)c1ccc(C(=O)OCc2nnc(-c3ccccc3)o2)cc1[N+](=O)[O-] [MLS001010708-01] | inactive
CS(=O)(=O)c1ccc(C(=O)OCC(=O)NC(=O)C2CCCCC2)cc1[N+](=O)[O-] [MLS000517530-01] | active
CS(=O)(=O)c1ccc(C(=O)OCC(=O)NC2CCS(=O)(=O)C2)cc1[N+](=O)[O-] (stereo not shown) [MLS000336487-01] | inactive
CS(=O)(=O)c1ccc(C(=O)OCc2nnc(-c3ccc(Cl)cc3)o2)cc1[N+](=O)[O-] [MLS001003284-01] | inactive
COc1cc(C(=O)OCC(=O)NC(=O)C2CCCCC2)ccc1OC(F)F [MLS000517502-01] | loss of the activity
O=C(COC(=O)c1ccncc1)NC(=O)C1CCCCC1 [MLS000565662-01] | loss of the activity
Cc1ccccc1NC(=O)COC(=O)c1ccc(S(C)(=O)=O)c([N+](=O)[O-])c1 [MLS001017631-01] | inactive
CS(=O)(=O)c1ccc(C(=O)OCC(=O)NC23CC4CC(CC(C4)C2)C3)cc1[N+](=O)[O-] [MLS000389544-01] | active
CC(CCc1ccccc1)NC(=O)COC(=O)c1ccc(S(C)(=O)=O)c([N+](=O)[O-])c1 (stereo not shown) [MLS001003365-01] | active
